Measurements reported in paper PMC8227600 (ACS Central Science, 2021).
Counter-ions that a name gives are not always drawn.

How the values were obtained:
HT22 cells [1] = assay: Erastin-induced ferroptosis in HT22 cells; format: cell-based, mouse
In short: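 HT22 cells were cotreated with Erastin and test compound, and cell viability was measured. A value was reported as not determined where viability was below 50% at 1.0 μM compound with Erastin.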

NCOA4^383–522 [2] = target: T1, NCOA4^383–522 (Homo sapiens, UniProt Q13772); assay: Surface plasmon resonance binding to NCOA4^383–522
T1 sequence (Q13772 383-522): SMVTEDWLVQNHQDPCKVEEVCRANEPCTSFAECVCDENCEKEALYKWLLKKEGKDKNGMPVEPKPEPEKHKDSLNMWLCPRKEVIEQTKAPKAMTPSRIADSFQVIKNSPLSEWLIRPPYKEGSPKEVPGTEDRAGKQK

HT-1080 cells [3] = assay: Ferroptosis induced by Erastin, RSL3, ML210 or GPX4 knockdown in HT-1080 cells; format: cell-based, human
In short: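 HT-1080 cells were transfected for 12 h with scrambled siRNA (si-NC) or GPX4-targeting siRNA. Cells were then treated for 36 h with or without 0.5 μM test compound, 0.5 μM Fer-1 or 20 μM DFO. Viability was read by CCK-8. Values are mean ± SEM of three independent experiments.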

HT22 cells [4] = assay: LC3-II level; format: cell-based, mouse; conditions: 6 h, Western blotting
HT22 cells [5] = assay: Lipid ROS; format: cell-based, mouse; conditions: 3 h; for lipid ROS, oxidized BODIPY-C11 fluorescence intensity: 1 μM RSL3, 0.5 μM compound
In short: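 HT22 cells were exposed to 1 μM RSL3 with or without 0.5 μM test compound or 0.5 μM Fer-1 for 3 h. Lipid ROS was detected with BODIPY-C11 (oxidized form, green) by confocal microscopy (Hoechst 33342 nuclei) and by flow cytometry. Cytosolic ROS was measured by flow cytometry with carboxy-H2DCFDA.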

[6] = target: T2, NCOA4^383–522–FTH1 interaction (Homo sapiens, UniProt Q13772); assay: ELISA for NCOA4^383–522–FTH1 protein-protein interaction; format: binding
T2 sequence (Q13772 383-522): T1 sequence (Q13772 383-522)
In short: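 Test compound at the indicated concentrations was preincubated with recombinant NCOA4 383–522. Binding of NCOA4 383–522 to FTH1 was then monitored by ELISA to build a dose–response curve. Values are mean ± SEM of three independent experiments.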

[7] = tested on: MCAO model of ischemic stroke; format: in vivo, rat; conditions: for infarct volume (TTC staining): rat, in vivo
HT22 cells [8] = assay: Intracellular Fe^2+; format: cell-based, mouse; conditions: 6 h; for fluorescence intensity of FerroOrange (free Fe^2+): 0.5 μM 9a or 50 μM DFO
In short: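 Live HT22 cells were given 0.5 μM test compound or 50 μM DFO for 6 h, then imaged by confocal microscopy with the Fe2+ probe FerroOrange; nuclei were stained with Hoechst 33342. Lysosomal Fe2+ was scored as FerroOrange signal colocalised with LysoTracker Green per cell, about 100 cells per condition. Three independent experiments, mean ± SEM.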

NCOA4^383–522 [9] = target: T1, NCOA4^383–522; assay: Pull-down of recombinant NCOA4^383–522; format: binding; conditions: protein preincubated with 9a 1 h
In short: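 Recombinant NCOA4 383–522 or FTH1 protein was pretreated with test compound or DMSO for 1 h. It was then incubated for 1 h with increasing concentrations of a biotinylated probe precoupled to streptavidin magnetic beads. Bead-bound protein was detected by silver staining and Western blotting.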

PTGS2 mRNA = PTGS2 mRNA expression; format: cell-based, mouse; conditions: 12 h
NCOA4–FTH1 interaction = target: T3, NCOA4–FTH1 interaction (Homo sapiens, UniProt Q13772); assay: Coimmunoprecipitation of NCOA4 and FTH1 in cells; format: cell-based
T3 sequence (Q13772 1-614): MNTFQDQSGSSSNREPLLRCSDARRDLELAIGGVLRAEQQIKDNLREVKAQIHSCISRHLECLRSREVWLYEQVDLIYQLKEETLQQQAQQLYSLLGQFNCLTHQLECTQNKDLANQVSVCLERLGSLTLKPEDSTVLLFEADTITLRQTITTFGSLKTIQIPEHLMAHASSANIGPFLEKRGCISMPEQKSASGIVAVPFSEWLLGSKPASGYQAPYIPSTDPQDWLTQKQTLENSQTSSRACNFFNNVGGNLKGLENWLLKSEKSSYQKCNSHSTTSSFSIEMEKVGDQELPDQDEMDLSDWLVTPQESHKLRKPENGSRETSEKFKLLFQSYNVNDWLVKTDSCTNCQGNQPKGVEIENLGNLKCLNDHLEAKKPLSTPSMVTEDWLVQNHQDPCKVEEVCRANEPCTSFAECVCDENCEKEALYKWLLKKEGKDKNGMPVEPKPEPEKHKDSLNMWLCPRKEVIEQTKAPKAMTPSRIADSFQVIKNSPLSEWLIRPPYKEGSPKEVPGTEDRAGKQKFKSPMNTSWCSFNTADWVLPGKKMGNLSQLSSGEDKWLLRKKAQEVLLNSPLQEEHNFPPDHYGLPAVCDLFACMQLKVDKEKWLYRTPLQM

HT22 cells [10] = assay: Intracellular GSH level and GPX4 expression in HT22 cells; format: cell-based, mouse; conditions: 12 h
HT-1080 cells [11] = assay: Lipid ROS in HT-1080 cells after GPX4 knockdown; format: cell-based, human; conditions: 0.5 μM 9a, 36 h
HT22 cells [12] = assay: Ferroptosis induced by cysteine depletion, BSO or ML210 in HT22 cells; format: cell-based, mouse; conditions: for cell death from cysteine depletion: cystine-free media 24 h, 0.5 μM 9a, 0.5 μM Fer-1 or 20 μM DFO
ferritin = assay: Ferritin protein level; format: cell-based, mouse; conditions: 6 h
HT22 cells [13] = assay: Non-ferroptotic cell death; format: cell-based, mouse
NCOA4 = target: T4, NCOA4 (Homo sapiens, UniProt Q13772); assay: Biotin–streptavidin pull-down from HEK-293T lysates; format: binding; conditions: lysate preincubated with 9a (20 μM) 6 h at 4 °C
T4 sequence (Q13772 1-614): T3 sequence (Q13772 1-614)
In short: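 HEK-293T lysates expressing FTH1-Myc-His and NCOA4-Flag were pretreated with test compound or DMSO for 6 h at 4 °C. They were then incubated overnight at 4 °C with increasing concentrations of a biotinylated probe precoupled to streptavidin magnetic beads. Precipitates were pulled down with the beads and immunoblotted with anti-tag antibodies. Biotin-PEG3-N3 served as the negative-control probe.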

HT22 cells [14] = assay: RSL3-induced ferroptosis in HT22 cells; format: cell-based; conditions: Mus musculus, HT-22, 24 h, read-out: EC50, inhibition of RSL3-induced death

## CN1CCN(c2ccc3nc(-c4cccc(N5CCc6ccccc6C5)c4)[nH]c3c2)CC1 [4a]
HT22 cells [1]; Mus musculus, HT-22, 24 h
  EC50: 500 nM

## CC1CCN(c2ccc3nc(-c4cccc(N5CCc6ccccc6C5)c4)[nH]c3c2)CC1 [4b]
HT22 cells [1]; Mus musculus, HT-22, 24 h
  EC50: 640 nM

## c1cc(-c2nc3ccc(N4CCCCC4)cc3[nH]2)cc(N2CCc3ccccc3C2)c1 [4c]
HT22 cells [1]; Mus musculus, HT-22, 24 h
  EC50: 1210 nM

## CN1CCN(c2ccc3nc(-c4cccc(N5CCc6cc(F)ccc6C5)c4)[nH]c3c2)CC1 [9a]
NCOA4^383–522 [2]
  Kd: 7480 nM
HT-1080 cells [3]; inducers 1 μM, 24 h
  ferroptosis induced by Erastin, RSL3, or ML210: inhibited ferroptosis
HT-1080 cells [3]; si-GPX4 12 h, then 0.5 μM 9a 36 h
  ferroptosis induced by knockdown of GPX4: significantly suppressed ferroptosis
HT22 cells [1]; Mus musculus, HT-22, 24 h
  EC50: 290 nM
HT22 cells [4]
  LC3-II level: no ability to induce an increase in the LC3-II level
HT22 cells [5]
  lipid ROS, oxidized BODIPY-C11 fluorescence intensity: remarkably decreased
HT22 cells [5]; carboxy-H2DCFDA, flow cytometry
  RSL3-induced cytosolic ROS accumulation: suppressed by 9a in a dose-dependent manner
[6]
  IC50: 3260 nM
[7]; 10 mg/kg i.p.
  4-hydroxynonenal (4-HNE) level in the lesioned hemisphere: reduced
  PTGS2 gene expression in the lesioned hemisphere: significantly decreased
  malondialdehyde (MDA) level in the lesioned hemisphere: reduced
[7]; 10 mg/kg i.p., 24 h after MCAO and reperfusion
  neurological deficits (Longa test): improved neurological deficits
[7]; 10 mg/kg i.p., lesioned hemisphere
  percentage of injured neurons in the cortex (Nissl staining): reduced the percentage of injured neurons in the cortex
[7]
  infarct volume (TTC staining): substantially reduced infarct volume
HT22 cells [8]
  fluorescence intensity of FerroOrange (free Fe^2+): significantly decreased
HT22 cells [8]; 0.5 μM 9a
  Fe^2+ in lysosomes (FerroOrange colocalized with LysoTracker Green): diminished
NCOA4^383–522 [9]
  competition of Biotin-14d binding to NCOA4^383–522: blocked
PTGS2 mRNA
  RSL3-induced PTGS2 mRNA expression: dose-dependently inhibited the upregulation of PTGS2 expression
NCOA4–FTH1 interaction; HEK-293T cells, 16 h treatment
  NCOA4–FTH1 interaction, co-IP of FTH1-Myc-His and NCOA4-Flag: substantially impaired
NCOA4–FTH1 interaction; HT-1080 cells, 6 h
  endogenous NCOA4–FTH1 interaction, co-IP: inhibited the endogenous NCOA4 interaction with FTH1
HT22 cells [10]
  intracellular GSH level: did not change
HT22 cells [10]; immunoblot
  GPX4 expression: did not change
HT-1080 cells [11]
  lipid ROS accumulation induced by knockdown of GPX4: inhibited lipid ROS accumulation
HT22 cells [12]; 100 μM BSO, 12 h
  BSO-induced ferroptosis: dose-dependently prevented cell death
HT22 cells [12]; ML210 10 μM, 24 h
  ML210-induced ferroptosis: ferroptosis inhibitory behavior similar to those of Fer-1 and DFO
HT22 cells [12]
  cell death from cysteine depletion: significantly reduced the level of cell death
ferritin; 0.5 μM 9a, qPCR
  mRNA expressions of FTH1 and FTL: did not change
ferritin; Western blotting
  protein level of ferritin: increased in a dose-dependent manner
HT22 cells [13]; 0.5 μM STS, 24 h
  staurosporine (STS)-induced apoptosis: cannot inhibit
HT22 cells [13]; 2 mM H2O2, 12 h
  hydrogen peroxide (H2O2)-induced necrosis: cannot inhibit
HT22 cells [13]; 12 h
  TNF-α/SM-164/zVAD-fmk-induced necroptosis: cannot inhibit
NCOA4
  competition of Biotin-14d binding to NCOA4: competitively inhibited

## Cc1ccc2c(c1)CN(c1cccc(-c3nc4ccc(N5CCN(C)CC5)cc4[nH]3)c1)CC2 [9e]
HT22 cells [1]; Mus musculus, HT-22, 24 h
  EC50: 770 nM

## COc1cccc2c1CN(c1cccc(-c3nc4ccc(N5CCN(C)CC5)cc4[nH]3)c1)CC2 [9f]
HT22 cells [1]; Mus musculus, HT-22, 24 h
  EC50: 330 nM

## CCOc1ccc2c(c1)CCN(c1cccc(-c3nc4ccc(N5CCN(C)CC5)cc4[nH]3)c1)C2 [14a]
HT22 cells [1]; Mus musculus, HT-22, 24 h
  EC50: 510 nM

## CCCOc1ccc2c(c1)CCN(c1cccc(-c3nc4ccc(N5CCN(C)CC5)cc4[nH]3)c1)C2 [14b]
HT22 cells [1]; Mus musculus, HT-22, 24 h
  EC50: 390 nM

## CC(C)Oc1ccc2c(c1)CCN(c1cccc(-c3nc4ccc(N5CCN(C)CC5)cc4[nH]3)c1)C2 [14c]
HT22 cells [1]; Mus musculus, HT-22, 24 h
  EC50: 530 nM

## C#CCOc1ccc2c(c1)CCN(c1cccc(-c3nc4ccc(N5CCN(C)CC5)cc4[nH]3)c1)C2 [14d]
HT22 cells [1]; Mus musculus, HT-22, 24 h
  EC50: 880 nM
HT22 cells [14]
  EC50: 690 nM

## CC(=O)N(O)CCCCCNC(=O)CCC(=O)N(O)CCCCCNC(=O)CCC(=O)N(O)CCCCCN [DFO, Deferoxamine mesylate, reference compound]
HT22 cells [1]; Mus musculus, HT-22, 24 h
  EC50: 5750 nM
HT22 cells [8]
  fluorescence intensity of FerroOrange (free Fe^2+): significantly decreased
HT22 cells [12]
  cell death from cysteine depletion: significantly reduced the level of cell death

## CCOC(=O)c1ccc(NC2CCCCC2)c(N)c1 [Fer-1, Ferrostatin-1, reference compound]
HT22 cells [1]; 1 μM Erastin, 24 h, CCK-8
  EC50: 82 nM
HT22 cells [5]
  lipid ROS, oxidized BODIPY-C11 fluorescence intensity: remarkably decreased
[7]
  infarct volume (TTC staining): substantially reduced infarct volume
HT22 cells [12]
  cell death from cysteine depletion: significantly reduced the level of cell death
